Screens: PubChem BioAssay, several laboratories
Shown are actives, neighbours in structure and some others; about 4.4% of the full set was active somewhere.
m5-HT2A agonist – activates the mouse 5-HT2A serotonin receptor; hit rate 0.66% among 360,000; AID 624169; activation, % at 7.6 µM; CHO-K1 mHTR2A beta-arrestin complementation, luminescence; percent of 30 µM serotonin response; P35363;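 active = activation above a run cutoff, the mean activation of all tested compounds plus 3 SD, cut at about 14% in these data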;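 note: 0% = plate median of compound wells and 100% = 30 µM serotonin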
TbMetRS inhib – Trypanosoma brucei MetRS inhibition | purified T. brucei MetRS, ATP depletion, Kinase-Glo luminescence | inhibition, % at 11.9 µM | AID 624268 | hit rate 0.4% among 360,000;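 active = inhibition above a per-plate cutoff of the control wells' mean inhibition plus 3 SD, cut at about 5.5% in these data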;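 note: 0% = DMSO wells median and 100% = median of wells with control inhibitor compound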
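Test system: purified T. brucei MetRS enzyme. Also added: ATP, methionine and E. coli bulk tRNA substrates. Compound: 11.9 µM single point. Schedule: 15 min enzyme-compound preincubation, 2 h reaction, 10 min detection, 25 °C. Signal: luciferase luminescence of residual ATP, Kinase-Glo. Evaluation: percent inhibition versus plate control medians. Controls: DMSO wells, low control.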
AHR act – activators of human aryl hydrocarbon receptor. P35869. AHR-responsive luciferase reporter cells, luminescence. activation, % at 5 µM. hit rate 2.5% among 320,000. AID 2796; in the data active = activation above about 47%;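 note: 0% = vehicle wells and 100% = reference agonist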
MsrA inh – inhibits bovine methionine sulfoxide reductase A. AID 651718. inhibition, % at 15.5 µM. hit rate 0.75% among 360,000. purified bovine MsrA, absorbance read-out; in the data active = inhibition above about 4.5%;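 note: 0% = vehicle wells with enzyme and 100% = reference inhibitor wells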
AI-2 QS modul – modulators of Vibrio harveyi AI-2 quorum sensing system. Vibrio harveyi JMH597 AI-2 luminescence/OD600 ratio, 9 h; active compounds read low; strain lacks LuxN and CqsS sensors; 0 = neutral-control median. activity change, % at 7.5 µM. hit rate 0.4% among 300,000; in the data active = activity change below about -75%, passing the limit was not always enough;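 note: luminescence divided by OD600 gain over 9 h not by final OD600 alone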
MsrA act – activates bovine MsrA enzyme. purified bovine MsrA, absorbance read-out. activation, % at 10.6 µM. hit rate 0.3% among 360,000; in the data active = activation above about 7.5%;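 note: 0% = vehicle and 100% = reference activator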
AHR act cf – human AHR activation, confirmation; shares compounds with AHR act; human cells, AHR-responsive luciferase reporter, luminescence; activation, % at 9 µM; hit rate 87% among 2,300; AID 2845; in the data active = activation above about 49%;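 note: HepG2 hepatoma cells carrying a DRE-driven firefly luciferase reporter; 0% = vehicle wells and 100% = reference agonist wells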
PXR act counter – counter-screen for AHR activators: human PXR activators. cell-based PXR reporter, luciferase luminescence. shares compounds with AHR act. hit rate 88% among 2,300. AID 434939. activation, % at 11.6 µM; in the data active = activation above about 11%;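 note: human hepatoma DPX-2 cells expressing full-length human PXR; 0% = DMSO and 100% = reference agonist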
Target sequence (O75469 whole entry, looked up): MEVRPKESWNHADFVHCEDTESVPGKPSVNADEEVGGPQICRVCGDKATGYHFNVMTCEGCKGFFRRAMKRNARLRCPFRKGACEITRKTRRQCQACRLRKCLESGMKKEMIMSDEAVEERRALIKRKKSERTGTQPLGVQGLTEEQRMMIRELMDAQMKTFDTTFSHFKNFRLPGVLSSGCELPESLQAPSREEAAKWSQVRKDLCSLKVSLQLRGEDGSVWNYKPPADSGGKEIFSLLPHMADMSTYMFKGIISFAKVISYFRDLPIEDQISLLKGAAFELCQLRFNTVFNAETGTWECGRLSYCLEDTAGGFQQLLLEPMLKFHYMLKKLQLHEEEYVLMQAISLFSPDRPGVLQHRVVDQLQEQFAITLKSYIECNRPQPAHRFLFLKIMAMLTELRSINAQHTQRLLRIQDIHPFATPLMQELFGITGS
MsrA act confirm – bovine methionine sulfoxide reductase A activation confirmed; shares compounds with MsrA act; purified bovine MsrA, absorbance read-out; activation, % at 10.6 µM; hit rate 12% among 1,000; in the data active = activation above about 4%;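 note: enzyme coupled to thioredoxin and thioredoxin reductase with NADPH; 0% = vehicle wells and 100% = reference activator wells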
OPRM1 ag – counter-screen for mouse HTR2A agonists: human mu opioid receptor agonists. shares compounds with m5-HT2A agonist. U2OS OPRM1 beta-arrestin PathHunter, luminescence; DMSO 0%, DAMGO 9.3 µM 100%. activation, % at 9.3 µM. hit rate 5.3% among 2,300;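 active = mean activation above the mean of DMSO-only wells plus 3 SD, cut at about 0.5% in these data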
HTR2A ag conf – confirmation of mouse HTR2A serotonin receptor agonists. shares compounds with m5-HT2A agonist. CHO-K1 PathHunter beta-arrestin recruitment, luminescence; DMSO 0%, 30 µM serotonin 100%. activation, % at 7.6 µM. hit rate 19% among 2,300;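 active = mean activation across triplicates above the hit threshold derived in the original primary screen, cut at about 15% in these data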
Tb MetRS conf – Trypanosoma brucei MetRS inhibition confirmed. shares compounds with TbMetRS inhib. T. brucei MetRS enzyme, luminescence (ATP depletion). inhibition, % at 11.9 µM. hit rate 93% among 1,400. AID 624412; in the data active = inhibition above about 7%
Jurkat tox – Jurkat T cell cytotoxicity for MetRS hits. hit rate 12% among 1,400. inhibition, % at 8.3 µM. shares compounds with TbMetRS inhib. Jurkat cells viability, ATP luminescence; in the data active = inhibition above about 15%;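 note: 0% = vehicle and 100% = reference inhibitor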
TbMetRS FP orth – T. brucei MetRS inhibition, orthogonal assay | shares compounds with TbMetRS inhib | purified T. brucei MetRS, fluorescence polarization | inhibition, % at 11.9 µM | hit rate 44% among 1,400 | AID 651607; in the data active = inhibition above about 17%;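 note: 0% = vehicle wells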
An asterisk follows results filed as active; . = no result shown.

SMILES	m5-HT2A agonist	TbMetRS inhib	AHR act	MsrA inh	AI-2 QS modul	MsrA act	AHR act cf	PXR act counter	others
Cc1cccn2c(=O)c3cc(C(=O)NC4CCCC4)c(=N)n(CCCN4CCOCC4)c3nc12	3.0	0.9	11.4	0.3	3.7	-0.6	.	.
Clc1ccc(/C(Cc2nc3ccccc3[nH]2)=N\Nc2ccccc2)cc1	-4.5	8.6*	90.6*	-0.1	84.4	-1.9	40.4	48.8*	Tb MetRS conf=31.7*;Jurkat tox=4.4;TbMetRS FP orth=17.5*
Cc1cc(OCc2cc(C(=O)N(C)C3CCOC3)no2)cc(C)c1Cl (stereo not drawn)	0.7	0.1	11.2	-0.3	18.4	0.9	.	.
O=C(CC1C(=O)Nc2ccccc2N1CC(=O)N1CCCC1)Nc1ccc(Br)cc1 (stereo not drawn)	-5.0	18.8*	91.7*	-0.1	.	-3.0	99.6*	36.6*
CCC(=O)Nc1ccc(NC(=O)c2cccc3c(Br)cccc23)cc1	5.1	-0.6	0.4	1.3	-0.2	-9.1	.	.
C[C@H](O)[C@@H]1CN2CCc3c([nH]c4c(-c5ccccc5)cccc34)[C@@H]2C[C@@H]1N(C)C(=O)NC1CCCCC1	.	.	.	-0.7	.	.	.	.
Cn1c(N=Nc2ccccc2)nc2ccccc21	0.5	-1.9	138.2*	1.5	14.2	7.7*	97.7*	9.8	MsrA act confirm=-1.0
O=C(C(=O)N1CCC(CNS(=O)(=O)c2ccc3ccccc3c2)CC1)c1cc2ccccc2o1	.	.	.	0.8	.	.	.	.
Cc1ccc2nc(NCc3ccccc3)[nH]c2c1	-3.1	17.1*	83.6*	-0.7	17.9	3.9	55.4*	207.9*	Tb MetRS conf=27.8*;Jurkat tox=70.2*;TbMetRS FP orth=13.2
CCOc1cccc(CN2CCC(Oc3ccc(C(=O)NCc4ccccn4)cc3)CC2)c1	-10.7	-0.3	3.0	-0.3	11.3	-1.2	.	.
O=C(Nc1ccc(Br)cc1)c1cccc(-n2cnnn2)c1	-7.5	6.5*	90.6*	-2.2	-0.7	-0.9	103.3*	29.1*	Tb MetRS conf=13.4*;Jurkat tox=1.6;TbMetRS FP orth=5.6
N#CC1=C(N)Oc2n[nH]c(-c3ccncc3)c2C1c1ccsc1 (stereo not drawn)	0.1	-1.0	2.6	0.5	35.8	-10.9	.	.
N/C(=N\OC(=O)c1cc(Cl)ccc1Cl)c1cccnc1	-2.3	0.0	34.2	-0.5	12.6	-2.1	.	.
CCO[C@H]1OC(C(=O)NCc2nc3ccccc3[nH]2)=C[C@@H](C2CCCCC2)[C@@H]1CCCO	-5.7	3.7	4.6	-1.1	4.8	-0.3	.	.
CCN(CC)CCCNC(=O)c1cc2c(-c3cccc(OC)c3)nn(C)c2s1	-9.3	-0.2	13.4	0.8	-1.2	-1.9	.	.
Cc1ccc(C(=O)Nc2cccc(C(F)(F)F)c2)cc1Nc1cncnc1	-3.3	-1.8	40.5	1.0	25.9	-3.0	.	.
Cn1nc(C(=O)Nc2cccc(Cl)c2)cc1C(=O)Nc1cccc(Cl)c1	-2.4	-0.9	-4.1	1.5	12.9	-1.5	.	.
COC(=O)C1=C(C)N(Cc2ccccc2C(F)(F)F)C(=NCc2ccccc2C(F)(F)F)NC1c1cccc(F)c1 (stereo not drawn)	.	.	.	-1.4	.	.	.	.
COc1ccc(/C=C2\SC(=Nc3ccccc3)NC2=O)cc1	.	.	.	.	23.5	.	.	.
Cc1ccc(N(CC(=O)NCc2ccco2)C(=O)CNS(=O)(=O)c2ccccc2)c(C)c1	0.5	-0.5	-2.8	1.2	14.9	-2.4	.	.
Clc1ccc2[nH]c3c(NCCN4CCOCC4)ncnc3c2c1	-0.5	42.3*	80.3*	0.3	-8.9	-3.3	92.9*	50.7*	Tb MetRS conf=62.0*;Jurkat tox=3.4;TbMetRS FP orth=26.4*
Brc1ccc(-c2ccc(/C=N/Nc3nc4ccccc4[nH]3)o2)cc1	0.9	11.0*	98.4*	3.0	43.1	-5.3	121.4*	12.4*	Tb MetRS conf=7.9*;Jurkat tox=11.8;TbMetRS FP orth=20.4*
COc1ccc2sc(-c3ccc(N(C)C)cc3)c(C#CC(C)(C)O)c2c1	3.8	-0.3	28.2	-1.0	.	0.1	.	.
O=C(CNc1ccc2ccccc2c1)N/N=C/c1ccc([N+](=O)[O-])o1	4.1	-0.5	126.5*	2.2	-92.3*	8.3*	63.0*	11.4*	MsrA act confirm=-0.8
O=c1[nH]nc(Cc2ccc(Cl)cc2)c2ccccc12	-0.5	0.8	3.8	-1.6	-1.0	-4.3	.	.
SMILES	m5-HT2A agonist	TbMetRS inhib	AHR act	MsrA inh	AI-2 QS modul	MsrA act	AHR act cf	PXR act counter	others
O=C(Nc1ccc(Cl)cc1F)c1ccc2c(c1)C(=O)N(Cc1ccncc1)C2=O	19.4*	-0.2	98.9*	-0.9	.	-3.2	93.8*	10.8*	OPRM1 ag=-0.4;HTR2A ag conf=-6.4
COc1ccccc1NC(=O)c1ccc(-c2ccc(Br)cc2)o1	30.8*	-0.1	99.0*	1.9	21.6	-9.5	104.9*	11.0*	OPRM1 ag=-0.1;HTR2A ag conf=-2.9
Cc1ccc(N=Nc2c(O)[nH]c3ccc(F)cc23)cc1	-3.5	0.6	113.9*	-0.8	-10.5	-2.0	129.0*	21.7*
COc1ccc(NC(=S)N(CCc2c(C)[nH]c3ccc(C)cc23)Cc2ccco2)cc1	23.3*	-0.6	100.5*	2.1	-1.1	-8.0	84.3*	110.6*	OPRM1 ag=-0.4;HTR2A ag conf=-3.3
O=C(N/N=C\c1cc2c(cc1Cl)OCO2)c1cccnc1	-4.4	-0.3	80.0*	3.9	37.2	-5.7	79.3*	13.3*
O=C(O)COn1c(-c2ccccc2)nc2ccc([N+](=O)[O-])cc21	-2.8	-0.3	141.4*	3.6	11.7	-1.4	52.9*	.
Cn1c(SCC(=O)NCC2CCCO2)nnc1-c1ccc(Cl)cc1 (stereo not drawn)	-3.8	-0.4	-0.6	0.0	.	-6.6	.	.
COc1ccccc1NC(=O)c1ccc(-n2ccnc2)c([N+](=O)[O-])c1	-0.2	8.8*	94.9*	1.1	41.4	-1.3	104.0*	20.4*	Tb MetRS conf=26.7*;Jurkat tox=14.9;TbMetRS FP orth=22.4*
C=C(C)c1cccc(C(C)(C)NC(=O)Nc2ccc(Cl)cn2)c1	30.4*	0.6	90.8*	-0.9	14.5	-1.4	94.5*	73.4*	OPRM1 ag=-0.1;HTR2A ag conf=17.9*
